Activity calls are given as the source filed them. No cut-off for these calls is given here.
Key:
Leishmania infantum [1] = test: Antileishmanial activity against Leishmania infantum MHOM/ES/2007/DP532JFJ infected in mouse BMDM cells assessed as reduction in intracellular amastigotes after 48 hrs; assay type: functional, organism-based
Method in brief: (§1)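 Bone-marrow-derived macrophages from ICR (CD-1) mice, differentiated with L929-conditioned medium, plated 4 × 10^6 per well on coverslips and allowed to adhere 1 day. Infected with stationary-phase promastigotes at 10:1 parasite/macrophage, then exposed to 25–1000 μM for 48 h (0.5% DMSO). Giemsa-stained, infection percentage counted by microscopy. IC50 from linear regression of infection reduction; at least triplicate.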

Leishmania donovani [2] = test: Antileishmanial activity against Leishmania donovani MHOM/IN/00/LEM138 infected in mouse BMDM cells assessed as reduction in intracellular amastigotes after 48 hrs; assay type: functional, organism-based; method in brief: as §1
L929 [3] = test: (§2) Cytotoxicity against mouse L929 cells after 72 hrs by trypan blue assay; assay type: cell-based; conditions: l929, 72 h
Method in brief: (§3)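 L929 fibroblasts were plated at 5 × 10^4/well in RPMI-1640 with 10% FBS at 37 °C, 5% CO2. They were exposed to 25–1000 μM compound, with diluent controls, for 72 h. Cells were mixed 1:1 with 0.4% trypan blue and live and dead cells counted in a hemocytometer. Survival was expressed relative to controls and CC50 approximated.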

Mus musculus [4] = test: Toxicity in Balb/c mouse assessed as changes in plasma biochemical changes at 50 and 200 mg/kg, po; conditions: in vivo
Mus musculus [5] = test: Toxicity in Balb/c mouse assessed as changes in plasma enzymatic changes at 50 and 200 mg/kg, po; conditions: in vivo
Leishmania infantum [6] = test: Antileishmanial activity against Leishmania infantum promastigotes infected in Balb/c mouse assessed as reduction parasite load in liver at 50 mg/kg, po dosed daily starting 28 days after infection for 14 days by real-time PCR relative to control
Leishmania infantum [7] = test: Antileishmanial activity against Leishmania infantum promastigotes infected in Balb/c mouse assessed as reduction parasite load in spleen at 50 mg/kg, po dosed daily starting 28 days after infection for 14 days by real-time PCR relative to control
[8] = Cytotoxicity against mouse L929 cells assessed as survival rate at 25 to 250 uM after 72 hrs by trypan blue assay; assay type: cell-based; conditions: read-out: Survival
Method in brief: (§4)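 Trypan Blue exclusion assay. BMDM (4 × 10^5/well) or L929 fibroblasts (5 × 10^4/well) incubated 72 h with 25–1000 μM compound, with DMSO diluent controls. Cells then mixed 1:1 with 0.4% Trypan Blue and live and dead cells counted in a hemocytometer. Survival ratio calculated against controls at each concentration.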

Mus musculus [9] = test: Toxicity in ICR (CD1) mouse assessed as histological changes at 200 mg/kg, po; assay type: organism-based; conditions: in vivo
Method in brief: (§5)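 Mice were given daily oral doses of 50, 200 or 1000 mg/kg in olive oil for 14 days, alongside a noninfected healthy reference group. Animals were weighed weekly and checked for stress, pain, cutaneous signs and diarrhea. After sacrifice, spleen and liver were weighed, plasma biochemical and enzymatic values were assessed, and tissue sections were examined by light microscopy.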

Mus musculus [10] = test: Toxicity in ICR (CD1) mouse at 1000 mg/kg, po; assay type: organism-based; conditions: in vivo; method in brief: as §5
[11] = as §2; assay type: cell-based; conditions: L929 cells; method in brief: as §3
[12] = (§6) Selectivity index, ratio of CC50 for mouse L929 cells to IC50 for Leishmania infantum MHOM/ES/2007/DP532JFJ; assay type: functional
Leishmania infantum [13] = test: Antileishmanial activity against Leishmania infantum promastigotes infected in ICR (CD1) mouse assessed as reduction in parasite load in spleen at 200 mg/kg, po dosed daily starting 28 days after infection for 14 days by real-time PCR co-treated with 104 mg Sb'v/kg/day, ip meglumine antimoniate for 14 days; assay type: functional, organism-based
Method in brief: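 Female 4–6-week-old Balb/c mice received 10^7 stationary-phase L. infantum promastigotes ip, in groups of seven. From day 28 they were dosed orally each day for 14 days in olive oil; meglumine antimoniate 104 mg SbV/kg was given ip. Spleen and liver load was measured by L. infantum-specific qPCR in triplicate against a calibration curve, as parasites/mg, and reduction was taken versus untreated mice.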

Leishmania infantum [14] = test: Antileishmanial activity against Leishmania infantum promastigotes infected in Balb/c mouse assessed as parasite load in spleen at 200 mg/kg, po dosed daily starting 28 days after infection for 14 days by real-time PCR
[15] = (§7) Selectivity index, ratio of CC50 for mouse L929 cells to IC50 for Leishmania donovani MHOM/IN/00/LEM138; assay type: functional
[16] = Cytotoxicity against human skin fibroblast cells; assay type: cell-based
[17] = Cytotoxicity against mouse J774.G8 cells assessed as reduction in cell viability incubated for 24 hrs by MTT assay; assay type: cell-based
[18] = Cytotoxicity against ICR(CD1) BMDM assessed as survival rate at 25 to 250 uM after 72 hrs by trypan blue assay; conditions: mouse; method in brief: as §4
[19] = Cytotoxicity against mouse L929 cells assessed as survival rate at 500 uM after 72 hrs by trypan blue assay; assay type: cell-based; conditions: read-out: Survival; method in brief: as §4
Leishmania infantum [20] = test: Antileishmanial activity against Leishmania infantum promastigotes infected in Balb/c mouse assessed as parasite load in liver at 200 mg/kg, po dosed daily starting 28 days after infection for 14 days by real-time PCR
Leishmania infantum [21] = test: Antileishmanial activity against Leishmania infantum MHOM/ES/2007/DP532JFJ infected in mouse BMDM cells assessed as reduction in infection at 150 uM after 48 hrs; assay type: functional
Method in brief: (§8)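 Mouse bone-marrow macrophages were differentiated with L929-conditioned medium and plated with coverslips. They were infected with stationary-phase promastigotes at a 10:1 parasite:macrophage ratio. Compound (25–1000 μM, 0.5% DMSO) was added for 48 h, at least in triplicate. Cells were Giemsa-stained and the percentage infected (≥1 amastigote) was counted by microscopy. Reduction was calculated relative to untreated or diluent wells.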

[22] = Cytotoxicity against mouse L929 cells assessed as survival rate at 1000 uM after 72 hrs by trypan blue assay; assay type: cell-based; conditions: read-out: Survival; method in brief: as §4
Leishmania infantum [23] = test: Antileishmanial activity against Leishmania infantum promastigotes; assay type: functional, organism-based
Mus musculus [24] = test: Toxicity in Balb/c mouse assessed as histological changes at 50 mg/kg, po; conditions: in vivo
[25] = Toxicity in po dosed rat; assay type: organism-based; conditions: in vivo
Leishmania donovani [26] = test: Antileishmanial activity against Leishmania donovani MHOM/IN/00/LEM138 infected in mouse BMDM cells assessed as reduction in infection at 150 uM after 48 hrs; assay type: functional; conditions: MHOM/IN/00/LEM138, BMDM; method in brief: as §8
Leishmania amazonensis = test: Antileishmanial activity against Leishmania amazonensis MHOM/BR/76/MA-76 intracellular amastigotes infected in BALB/c mouse peritoneal macrophages incubated for 24 hrs by Giemsa staining based light microscopy; assay type: functional, organism-based; conditions: MHOM/BR/76/MA-76, 24 h
Leishmania infantum [27] = test: Antileishmanial activity against Leishmania infantum promastigotes infected in ICR (CD1) mouse assessed as reduction in parasite load in spleen at 104 mg Sb'v/kg, ip treated 28 days after infection for 14 days by real-time PCR relative to control; assay type: functional, organism-based
Leishmania infantum [28] = test: Antileishmanial activity against Leishmania infantum promastigotes infected in ICR (CD1) mouse assessed as parasite load in liver at 104 mg Sb'v/kg, ip dosed daily starting 28 days after infection for 14 days by real-time PCR; assay type: functional, organism-based
L929 [29] = test: as §6; assay type: functional
L929 [30] = test: as §7; assay type: functional
Leishmania infantum [31] = test: Antileishmanial activity against Leishmania infantum promastigotes infected in ICR (CD1) mouse assessed as reduction in parasite load in liver at 104 mg Sb'v/kg, ip dosed daily starting 28 days after infection for 14 days by real-time PCR relative to control; assay type: functional, organism-based
Leishmania infantum [32] = test: Antileishmanial activity against Leishmania infantum promastigotes infected in ICR (CD1) mouse assessed as parasite load in spleen at 104 mg Sb'v/kg, ip dosed daily starting 28 days after infection for 14 days by real-time PCR; assay type: functional, organism-based
[33] = Leishmania infantum, MHOM/ES/2007/DP532JFJ, BMDM, 48 h
[34] = Leishmania donovani, MHOM/IN/00/LEM138, BMDM, 48 h

Which results are given for “MEGLUMINE ANTIMONATE [listing 1 of 2 here]”?
IC50 (Leishmania infantum [1]; bmdm): 144 µM; IC50 (Leishmania donovani [2]; bmdm): 96.4 µM; CC50 (L929 [3]): 273 µM

With `CC(C)=CCC[C@@](C)(O)[C@@H]1CC=C(C)CC1` as the compound, how does the Activity (Mus musculus [4]) read?
Its Activity is “Non-toxic”.

What about the Activity (Mus musculus [5]) of the same compound?
The Activity was “Non-toxic”.

What about the inhibition (Leishmania infantum [6]) of the same compound?
Its inhibition is “Active”.

What about the IC50 (Leishmania infantum [1]; [33]) of the same compound?
The IC50 was 56.9 µM.

And the IC50 (Leishmania donovani [2]; [34])?
Its IC50 is 39.4 µM.

What about the inhibition (Leishmania infantum [7]) of the same compound?
Its inhibition is “Active”.

And the viability at 72 h, up to 250 µM [8]?
The viability at 72 h, up to 250 µM was 100%.

And the Activity (Mus musculus [9])?
The Activity was “Non-toxic”.

What about the Activity (Mus musculus [10]) of the same compound?
The Activity was “Non-toxic”.

And the CC50 at 72 h [11]?
The CC50 at 72 h was over 1000 µM.

And the “Ratio CC50/IC50” value [12]?
The value was over 17.

And the inhibition (Leishmania infantum [13])?
The inhibition was “inactive”.

What about the inhibition (Leishmania infantum [14]) of the same compound?
The inhibition was “Active”.

What about the “Ratio CC50/IC50” value [15] of the same compound?
The value was over 25.

What about the CC50 [16] of the same compound?
The CC50 was over 150 µM.

What about the CC50 at 24 h [17] of the same compound?
The CC50 at 24 h was 452 µM.

What about the Activity [18] of the same compound?
The Activity was “Non-toxic”.

And the viability at 72 h, 500 µM [19]?
The viability at 72 h, 500 µM was 86.7%.

And the inhibition (Leishmania infantum [20])?
The inhibition was “Active”.

What about the inhibition at 150 µM (Leishmania infantum [21]) of the same compound?
Its inhibition at 150 µM is 85%.

What about the viability at 72 h, 1000 µM [22] of the same compound?
The viability at 72 h, 1000 µM was 62.3%.

What about the IC50 (Leishmania infantum [23]) of the same compound?
The IC50 was 49 µM.

And the Activity (Mus musculus [24])?
Its Activity is “Non-toxic”.

What about the LD50 [25] of the same compound?
Its LD50 is 14000 mg/kg.

And the inhibition at 150 µM (Leishmania donovani [26])?
The inhibition at 150 µM was 89%.

What about the IC50 (Leishmania amazonensis) of the same compound?
Its IC50 is 48 µM.

With “MEGLUMINE ANTIMONATE [listing 2 of 2 here]” as the compound, how does the inhibition (Leishmania infantum [27]) read?
The inhibition was “inactive”.

And the inhibition (Leishmania infantum [28])?
The inhibition was “Active”.

And the Ratio CC50/IC50 (L929 [29])?
Its Ratio CC50/IC50 is 2.

What about the Ratio CC50/IC50 (L929 [30]) of the same compound?
The Ratio CC50/IC50 was 3.

And the Activity (Leishmania infantum [31])?
Its Activity is “Active”.

And the inhibition (Leishmania infantum [32])?
Its inhibition is “Active”.

With `N=C(N)c1ccc(OCCCCCOc2ccc(C(=N)N)cc2)cc1.O=S(=O)(O)CCO` as the compound, how does the IC50 (Leishmania infantum [1]; [33]) read?
Its IC50 is 1.5 µM.

What about the IC50 (Leishmania donovani [2]; [34]) of the same compound?
The IC50 was 0.88 µM.

And the CC50 at 72 h [11]?
The CC50 at 72 h was 6.1 µM.

And the “Ratio CC50/IC50” value [12]?
Its value is 4.

What about the “Ratio CC50/IC50” value [15] of the same compound?
Its value is 7.

From ChEMBL document CHEMBL3585262, “(-)-α-Bisabolol, a Promising Oral Compound for the Treatment of Visceral Leishmaniasis” (J Nat Prod, 2015)
